Converted amounts (≈) assume the structure as drawn.
What was measured:
[1] = target: T1, Squalene synthase (Rattus norvegicus) (UniProt Q02769); assay: concentration required to inhibit rat liver squalene synthase enzyme relative to control (L-694,599)
T1 sequence (whole entry): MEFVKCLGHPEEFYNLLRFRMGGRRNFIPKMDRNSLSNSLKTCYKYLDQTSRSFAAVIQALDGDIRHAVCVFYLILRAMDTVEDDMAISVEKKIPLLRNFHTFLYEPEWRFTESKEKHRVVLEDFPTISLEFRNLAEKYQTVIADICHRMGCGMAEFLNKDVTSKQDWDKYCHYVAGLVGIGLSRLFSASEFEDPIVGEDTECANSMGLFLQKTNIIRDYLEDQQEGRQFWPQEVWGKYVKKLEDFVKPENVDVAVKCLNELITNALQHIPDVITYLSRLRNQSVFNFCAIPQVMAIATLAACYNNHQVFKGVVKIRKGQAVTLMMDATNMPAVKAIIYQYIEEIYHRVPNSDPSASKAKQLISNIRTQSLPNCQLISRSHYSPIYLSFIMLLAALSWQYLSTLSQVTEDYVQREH
In short: (§1)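 Enzyme from rat liver. […] Inhibitors added in DMSO (0.3% final) as 3-fold serial dilutions, usually up to 30 ng/mL (about 40 nM). IC50 read from % inhibition vs log concentration.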

[2] = target: T2, Squalene synthase (Rattus norvegicus, UniProt Q02769); assay: Tested for inhibition against squalene synthase enzyme in rat liver
T2 sequence (Q02769 whole entry): T1 sequence (whole entry)

[3] = target: T1, Squalene synthase (Rattus norvegicus); assay: Concentration required to inhibit rat liver squalene synthase enzyme relative to control (L-694,599); in short: as §1
[4] = system: Mus musculus; assay: Tested for its ability to inhibit the incorporation of [5-3H]-mevalonolactone into cholesterol by in vivo mouse assay by peroral administration at a dose of 40 mg/kg; assay type: functional; conditions: route oral
In short: (§2)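 Female Swiss Webster mice (~25 g), six per group, dosed po by gavage with inhibitor suspended in 5% emulphor. 30 min later, 0.5 μCi/mouse [5-3H]mevalonolactone in saline given sc. Livers removed 30 min after that and saponified in KOH/EtOH overnight at 55 °C, then petroleum-ether extracted. Nonsaponifiable dpm counted. Compounds first tested at a single dose (typically 12 or 24 mg/kg).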

[5] = system: Mus musculus; assay: Tested for its ability to inhibit the incorporation of [5-3H]-mevalonolactone into cholesterol by in vivo mouse assay by peroral administration at a dose of 12 mg/kg; assay type: functional; conditions: route oral; in short: as §2
[6] = target: T3, Squalene synthase (Mus musculus) (UniProt P53798); assay: Tested for the effective dose required for the incorporation of [5-3H]-mevalonolactone into cholesterol by in vivo mouse assay by peroral administration; assay type: functional, organism-based; in short: as §2
T3 sequence (whole entry): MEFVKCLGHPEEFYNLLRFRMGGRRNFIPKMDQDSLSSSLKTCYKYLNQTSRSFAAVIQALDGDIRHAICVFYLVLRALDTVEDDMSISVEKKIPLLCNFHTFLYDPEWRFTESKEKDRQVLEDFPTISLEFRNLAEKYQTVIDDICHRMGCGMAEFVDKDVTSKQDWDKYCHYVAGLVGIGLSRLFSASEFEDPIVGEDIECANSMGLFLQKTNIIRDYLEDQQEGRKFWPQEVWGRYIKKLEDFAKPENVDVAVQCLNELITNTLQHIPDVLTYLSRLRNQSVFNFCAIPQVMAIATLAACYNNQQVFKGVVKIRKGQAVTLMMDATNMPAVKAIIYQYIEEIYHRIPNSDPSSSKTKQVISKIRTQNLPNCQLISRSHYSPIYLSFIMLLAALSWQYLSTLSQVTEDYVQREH

[7] = system: HepG2; assay: Concentration required to inhibit cholesterol synthesis in Hep G2 cells relative to control (IC50 of L-694,599); assay type: functional, Homo sapiens
In short: (§3)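 Hep G2 cells held 2 days in lipoprotein-depleted FBS to stimulate sterol synthesis, then given inhibitor in serum-free medium for 2 h. 15 μCi [5-3H]mevalonate (0.2 mCi/mmol) added for 1 h. Cells washed and saponified, and radioactivity counted by scintillation.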

[8] = system: Mus musculus; assay: Ability to inhibit the incorporation of [5-3H]-mevalonolactone into cholesterol by in vivo mouse assay by peroral administration at a dose of 24 mg/kg; assay type: functional; conditions: route oral; in short: as §2
[9] = system: HepG2; assay: Concentration required to inhibit cholesterol synthesis in Hep G2 cells; assay type: functional, cell-based; conditions: Homo sapiens; in short: as §3
[10] = system: Candida albicans; assay: Concentration required to inhibit growth of MY 1055 strain of Candida albicans; assay type: functional
In short: (§4)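 Broth microdilution against a panel of clinically relevant fungal strains. Read-out was the minimum fungicidal concentration in μg/mL.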

[11] = system: Candida tropicalis; assay: Concentration required to inhibit growth of MY 1012 strain of Candida tropicalis; assay type: functional; in short: as §4
[12] = system: Aspergillus fumigatus; assay: Concentration required to inhibit growth of MF 4839 strain of Aspergillus fumigatus; assay type: functional; in short: as §4
[13] = system: Candida albicans; assay: Concentration required to inhibit growth of MY 1750 strain of Candida albicans; assay type: functional; in short: as §4
[14] = system: Cryptococcus neoformans; assay: Concentration required to inhibit growth of MY 1051 strain of Cryptococcus neoformans; assay type: functional; in short: as §4
[15] = system: Candida parapsilosis; assay: Concentration required to inhibit growth of MY 1010 strain of Candida parapsilosis; assay type: functional; conditions: Lodderomyces parapsilosis; in short: as §4
[16] = system: Cryptococcus neoformans; assay: Concentration required to inhibit growth of MY 2061 strain of Cryptococcus neoformans; assay type: functional; in short: as §4
[17] = system: Trichophyton benhamiae; assay: Concentration required to inhibit growth of MF 4864 strain of Trichophyton mentagrophytes; assay type: functional, Arthroderma benhamiae; in short: as §4

SMILES	Relative activity [1]	IC50 [2] [nM]	Relative activity [3]	inhibition in vivo at 24 mg/kg [8] [%]	IC50 [9] [nM]	other results
C=C(CCC12OC(C(=O)O)C(OCCCCCCCCCCCC)(C(=O)O)C(C(=O)O)(O1)[C@H](OCCCCCCCCCCCC)[C@H]2O)[C@@H](OC(C)=O)[C@H](C)Cc1ccccc1 (some centres undefined)	0.02	17	–	–	–	–
CC(=O)OC(CCCC12OC(C(=O)O)C(O)(C(=O)O)C(C(=O)O)(O1)[C@H](OC(=O)CC/C=C/C(C)CCCc1ccccc1)[C@H]2O)C(C)Cc1ccccc1 (some centres undefined)	–	0.37	1.38	–	–	inhibition in vivo at 40 mg/kg [4]: 20%
C=C(CCC12OC(C(=O)O)C(OCCCCCCCCOc3ccccc3)(C(=O)O)C(C(=O)O)(O1)[C@H](OCCCCCCCCOc1ccccc1)[C@H]2O)[C@@H](OC(C)=O)[C@H](C)Cc1ccccc1 (some centres undefined)	0.02	8.2	–	–	–	–
C=C(CCC12OC(C(=O)O)C(O)(C(=O)O)C(C(=O)O)(O1)[C@H](OC(=O)CC(C)(C)C)[C@H]2O)[C@@H](OC(C)=O)[C@H](C)Cc1ccccc1 (some centres undefined)	0.15	2	–	–	–	inhibition in vivo at 12 mg/kg [5]: 25%; ED50 [6]: > 12 mg/kg
C=C(CCC12OC(C(=O)O)C(O)(C(=O)O)C(C(=O)O)(O1)[C@H](OC(=O)SC(C)C)[C@H]2O)[C@@H](OC(C)=O)[C@H](C)Cc1ccccc1 (some centres undefined)	0.06	3.4	–	–	–	ED50 [6]: 14 mg/kg
C=C(CCC12OC(C(=O)O)C(O)(C(=O)O)C(C(=O)O)(O1)[C@H](OCCCCCCCCOc1ccccc1)[C@H]2O)[C@@H](OC(C)=O)[C@H](C)Cc1ccccc1 (some centres undefined)	0.81	0.16	–	–	–	inhibition in vivo at 40 mg/kg [4]: 4%
C=C(CCC12OC(C(=O)O)C(O)(C(=O)O)C(C(=O)O)(O1)[C@H](OC(=O)NCCCCCCCCCCCC)[C@H]2O)[C@@H](OC(C)=O)[C@H](C)Cc1ccccc1 (some centres undefined)	–	0.17	1.29	0	8800	Relative activity [7]: 1.02
C=C(CCC12OC(C(=O)O)C(O)(C(=O)O)C(C(=O)O)(O1)[C@H](OC(=O)NCCCCCCCCCC)[C@H]2O)[C@@H](OC(C)=O)[C@H](C)Cc1ccccc1 (some centres undefined)	–	–	–	4	3600	MFC [10]: 8 µg/mL (≈ 11.1 µM); MFC [11]: 16 µg/mL (≈ 22.2 µM); MFC [12]: 32 µg/mL (≈ 44.3 µM); MFC [13]: 4 µg/mL (≈ 5.54 µM); MFC [14]: 4 µg/mL (≈ 5.54 µM); MFC [15]: 8 µg/mL (≈ 11.1 µM); MFC [16]: 0.5 µg/mL (≈ 0.693 µM); MFC [17]: 2 µg/mL (≈ 2.77 µM)
C=C(CCC12OC(C(=O)O)C(OCCCCCCCCCCCCCC)(C(=O)O)C(C(=O)O)(O1)[C@H](O)[C@H]2O)[C@@H](OC(C)=O)[C@H](C)Cc1ccccc1 (some centres undefined)	0.17	0.75	–	–	–	–
C=C(CCC12OC(C(=O)O)C(O)(C(=O)O)C(C(=O)O)(O1)[C@H](OC(=O)CCCCCCCCCCc1ccccc1)[C@H]2O)[C@@H](OC(C)=O)[C@H](C)Cc1ccccc1 (some centres undefined)	–	0.38	0.45	11	8000	Relative activity [7]: 1.37
C=C(CCC12OC(C(=O)O)C(O)(C(=O)O)C(C(=O)O)(O1)[C@H](OC(=O)/C=C/[C@@H](C)C[C@@H](C)CC)[C@H]2O)C[C@H](C)Cc1ccccc1 (some centres undefined)	1.67	0.24	–	–	–	–
C=C(CCC12OC(C(=O)O)C(O)(C(=O)O)C(C(=O)O)(O1)[C@H](OC(=O)NCCCCCCCCCCCOc1ccccc1)[C@H]2O)[C@@H](OC(C)=O)[C@H](C)Cc1ccccc1 (some centres undefined)	1.71	0.07	–	56	1300	Relative activity [7]: 0.64
CCCC(=O)O[C@@H]1[C@@H](O)C2(CCCC[C@H](C)Cc3ccccc3)OC(C(=O)O)C(O)(C(=O)O)C1(C(=O)O)O2 (some centres undefined)	–	110	0.0026	–	–	inhibition in vivo at 12 mg/kg [5]: -3%

Source: ChEMBL document CHEMBL1127414 (J Med Chem, 1994)
